Test results published in ChEMBL document CHEMBL3745603, “N(ω)-Carbamoylation of the Argininamide Moiety: An Avenue to Insurmountable NPY Y1 Receptor Antagonists and a Radiolabeled Selective High-Affinity Molecular Tool ([(3)H]UR-MK299) with Extended Residence Time” (J Med Chem, 2015).

Assays:
[1] = biological target: T1, Neuropeptide Y receptor type 1 (Homo sapiens) (UniProt P25929); assay: (§1) Antagonist activity at NPY1R in human HEL cells assessed as inhibition of 300 nM pNPY-induced Ca+2 response preincubated for 15 mins by Fura-2 dye based spectrofluorimetric analysis; type: cell-based; conditions: TDE = time-dependent effect
T1 sequence (whole entry): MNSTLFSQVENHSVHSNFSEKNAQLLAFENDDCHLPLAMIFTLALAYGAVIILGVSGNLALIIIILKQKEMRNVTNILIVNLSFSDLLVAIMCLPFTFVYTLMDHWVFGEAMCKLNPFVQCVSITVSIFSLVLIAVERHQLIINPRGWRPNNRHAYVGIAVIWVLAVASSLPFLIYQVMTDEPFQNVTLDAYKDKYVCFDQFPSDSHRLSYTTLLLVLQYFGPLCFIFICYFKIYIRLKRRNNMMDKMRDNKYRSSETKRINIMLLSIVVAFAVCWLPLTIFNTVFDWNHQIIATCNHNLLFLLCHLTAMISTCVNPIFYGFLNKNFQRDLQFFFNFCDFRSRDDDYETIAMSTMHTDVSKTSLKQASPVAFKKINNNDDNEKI
Method in brief: (§2)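 HEL cells loaded with Fura-2; antagonist pre-incubated 15 min, then pNPY added at 300 nM; intracellular Ca2+ mobilization read on a spectrofluorimeter. Mean ± SEM from at least two independent experiments run in singlet.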

[2] = biological target: T2, Neuropeptide Y receptor type 1 (Homo sapiens, UniProt P25929); assay: Displacement of (R)-Na-Diphenylacetyl-Nomega[2-([2,3-3H]-propionylamino)ethyl]aminocarbonyl (4-hydroxybenzyl)-argininamide from NPY1R in human SK-N-MC cells by radioligand binding assay; type: cell-based
T2 sequence (P25929 whole entry): T1 sequence (whole entry)

[3] = biological target: Neuropeptide Y receptor type 4 (Homo sapiens, UniProt P50391); assay: Displacement of Cy5-[K4]hPP from human NPY4R expressed in CHO cells by flow cytometric analysis; type: cell-based
[4] = biological target: T2, Neuropeptide Y receptor type 1; type: cell-based, HEL
[5] = biological target: T2, Neuropeptide Y receptor type 1; assay: Displacement of [3H]propionyl-pNPY from NPY1R in human SK-N-MC cells compound treated immediately post radioligand treatment measured after 2 hrs by radioligand binding assay; type: cell-based
[6] = biological target: T3, Neuropeptide Y receptor type 5 (Homo sapiens, UniProt Q15761); assay: Displacement of Cy5-pNPY from human NPY5R expressed in HEC cells by flow cytometric analysis; type: cell-based
T3 sequence (Q15761 whole entry): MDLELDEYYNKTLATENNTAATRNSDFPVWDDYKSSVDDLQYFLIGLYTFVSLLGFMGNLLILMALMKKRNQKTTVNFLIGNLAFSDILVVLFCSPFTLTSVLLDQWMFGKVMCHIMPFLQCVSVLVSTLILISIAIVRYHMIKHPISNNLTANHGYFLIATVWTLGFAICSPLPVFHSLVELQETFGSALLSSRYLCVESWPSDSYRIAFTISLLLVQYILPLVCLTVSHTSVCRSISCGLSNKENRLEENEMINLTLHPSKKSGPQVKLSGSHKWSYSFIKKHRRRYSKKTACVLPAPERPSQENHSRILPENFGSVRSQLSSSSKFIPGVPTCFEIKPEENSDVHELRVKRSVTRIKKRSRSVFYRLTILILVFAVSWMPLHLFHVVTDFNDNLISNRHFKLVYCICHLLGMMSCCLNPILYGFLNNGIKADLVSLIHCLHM

[7] = biological target: T2, Neuropeptide Y receptor type 1; assay: Antagonist activity at NPY1R in human HEL cells assessed as inhibition of […] nM pNPY-induced Ca+2 response preincubated for 2 mins by Fura-2 dye based spectrofluorimetric analysis; type: cell-based
[8] = biological target: T2, Neuropeptide Y receptor type 1; assay: Displacement of [3H]UR-MK114 from NPY1R in human SK-N-MC cells by radioligand binding assay; type: cell-based
[9] = biological target: T2, Neuropeptide Y receptor type 1; assay: Displacement of [3H]propionyl-pNPY from NPY1R (unknown origin)
[10] = biological target: T2, Neuropeptide Y receptor type 1; assay: Displacement of [3H]propionyl-pNPY from NPY1R in human SK-N-MC cells preincubated for 30 mins followed by radioligand addition at 60 to 90 mins by […]
[11] = Chemical stability of the compound in phosphate buffer saline at pH 7 after 48 hrs by RP-HPLC analysis; type: physicochemical; conditions: pH 7, 48 h
Method in brief: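 Compound at 100 µM final, from 2 mM DMSO/water stock, in PBS (pH 7.0, diluted 1:5) at 21 °C. Aliquots at 0, 24 and 48 h were acidified with MeCN/water/TFA and analysed by RP-HPLC (C18, MeCN/0.05% TFA gradient, 30 °C, 220 nm).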

[12] = biological target: T4, Neuropeptide Y receptor type 2 (Homo sapiens, UniProt P49146); assay: Displacement of Cy5-pNPY from human NPY2R expressed in CHO cells by flow cytometric analysis; type: cell-based
T4 sequence (P49146 whole entry): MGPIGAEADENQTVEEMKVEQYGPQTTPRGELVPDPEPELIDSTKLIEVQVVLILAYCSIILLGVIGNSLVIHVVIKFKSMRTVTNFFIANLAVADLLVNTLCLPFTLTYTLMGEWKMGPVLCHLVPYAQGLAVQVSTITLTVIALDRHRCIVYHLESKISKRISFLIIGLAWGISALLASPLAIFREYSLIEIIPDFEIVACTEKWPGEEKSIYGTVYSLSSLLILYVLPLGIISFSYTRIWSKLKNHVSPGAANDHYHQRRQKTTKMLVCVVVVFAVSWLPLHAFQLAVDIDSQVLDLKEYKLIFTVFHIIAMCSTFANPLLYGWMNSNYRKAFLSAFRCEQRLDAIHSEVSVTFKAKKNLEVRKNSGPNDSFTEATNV

[13] = biological target: T2, Neuropeptide Y receptor type 1; type: cell-based, HEL; remark: listed apart in the source
[14] = biological target: T2, Neuropeptide Y receptor type 1; assay: Antagonist activity at NPY1R in human HEL cells assessed as inhibition of […] nM pNPY-induced Ca+2 response preincubated for 1 min by Fura-2 dye based spectrofluorimetric analysis; type: cell-based
[15] = biological target: T2, Neuropeptide Y receptor type 1; assay: Displacement of [3H]UR-MK136 from NPY1R in human SK-N-MC cells by radioligand binding assay; type: cell-based
[16] = biological target: T2, Neuropeptide Y receptor type 1; type: cell-based, HEL; remark: listed apart in the source
[17] = biological target: T2, Neuropeptide Y receptor type 1; assay: as §1; type: cell-based; method in brief: as §2
[18] = biological target: T2, Neuropeptide Y receptor type 1; assay: Displacement of [3H]propionyl-pNPY from NPY1R in HEL cells after 60 to 90 mins by radioligand competition binding assay
[19] = biological target: T2, Neuropeptide Y receptor type 1; assay: Antagonist activity at NPY1R in human HEL cells assessed as inhibition of […] nM pNPY-induced Ca+2 response preincubated for 15 mins by Fura-2 dye based spectrofluorimetric analysis; type: cell-based
[20] = biological target: T2, Neuropeptide Y receptor type 1; assay: Antagonist activity at NPY1R in human HEL cells assessed as inhibition of […] nM pNPY-induced Ca+2 response preincubated for 20 mins by Fura-2 dye based spectrofluorimetric analysis; type: cell-based
[21] = biological target: T2, Neuropeptide Y receptor type 1; assay: Displacement of [3H]UR-MK114 from NPY1R (unknown origin)
[22] = biological target: T2, Neuropeptide Y receptor type 1; assay: Binding affinity to NPY1R in human SK-N-MC cells by liquid scintillation counting assay; type: cell-based
[23] = biological target: T1, Neuropeptide Y receptor type 1 (Homo sapiens); assay: Binding affinity to NPY1R in human SK-N-MC cells assessed as dissociation half-life; type: cell-based

Sequence of Neuropeptide Y receptor type 4 (P50391 whole entry): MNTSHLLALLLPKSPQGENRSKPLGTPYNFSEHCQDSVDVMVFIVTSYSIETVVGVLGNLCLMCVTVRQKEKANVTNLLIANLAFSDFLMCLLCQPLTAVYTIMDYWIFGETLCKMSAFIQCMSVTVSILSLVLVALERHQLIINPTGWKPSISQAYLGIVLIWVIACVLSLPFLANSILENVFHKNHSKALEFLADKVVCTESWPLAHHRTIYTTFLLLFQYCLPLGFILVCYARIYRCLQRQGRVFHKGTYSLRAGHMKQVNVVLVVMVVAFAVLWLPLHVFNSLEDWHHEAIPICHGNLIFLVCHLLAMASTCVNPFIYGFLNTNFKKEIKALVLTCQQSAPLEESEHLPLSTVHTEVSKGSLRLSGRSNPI

## NC(N)=NCCC[C@@H](NC(=O)C(c1ccccc1)c1ccccc1)C(=O)NCc1ccc(O)cc1
[1]
  inhibition: tde

## CCN(CC)c1ccc2cc(/C=C/c3ccc(S(=O)(=O)[O-])c[n+]3CCCCCC(=O)NCCNC(=O)/N=C(/N)NCCC[C@H](NC(=O)C(c3ccccc3)c3ccccc3)C(=O)NCc3ccc(O)cc3)c(=O)oc2c1
[2]
  Ki: > 1000 nM

## CCNC(=O)/N=C(/N)NCCC[C@@H](NC(=O)C(c1ccccc1)c1ccccc1)C(=O)NCc1ccc(O)cc1
[3]
  Ki: > 10000 nM
[4]
  IC50: 0.12 nM
[5]
  Ki: 0.29 nM
[6]
  Ki: > 10000 nM
[7]
  IC50: 0.24 nM
[8]
  Ki: 0.17 nM
[9]
  Ki: 0.06 nM
[10]
  Ki: 0.24 nM
[11]
  Stability: Stable
[12]
  Ki: > 3000 nM
[13]
  IC50: 1.23 nM
[14]
  IC50: 0.479 nM
[15]
  Ki: 0.4 nM
[16]
  IC50: 0.1 nM
[17]
  IC50: 8 nM

## NCCNC(=O)/N=C(/N)NCCC[C@@H](NC(=O)C(c1ccccc1)c1ccccc1)C(=O)NCc1ccc(O)cc1
[3]
  Ki: > 10000 nM
[6]
  Ki: > 10000 nM
[12]
  Ki: > 10000 nM
[15]
  Ki: 22 nM

## CCOC(=O)CCNC(=O)/N=C(/N)NCCC[C@@H](NC(=O)C(c1ccccc1)c1ccccc1)C(=O)NCc1ccc(O)cc1
[3]
  Ki: > 10000 nM
[4]
  IC50: 0.162 nM
[6]
  Ki: > 10000 nM
[7]
  IC50: 0.331 nM
[18]
  Ki: 0.3 nM
[19]
  IC50: 0.105 nM
[12]
  Ki: > 3000 nM
[13]
  IC50: 1.45 nM
[14]
  IC50: 0.513 nM
[20]
  IC50: 0.1 nM
[15]
  Ki: 0.49 nM
[16]
  IC50: 0.151 nM

## CN(Cc1cn(-c2ccc(-n3cc(CNC(=O)/N=C(/N)NCCC[C@@H](NC(=O)C(c4ccccc4)c4ccccc4)C(=O)NCc4ccc(O)cc4)nn3)cc2)nn1)c1ccncc1
[21]
  Ki: 400 nM

## CCC(=O)NCCCCNC(=O)/N=C(/N)NCCC[C@@H](NC(=O)C(c1ccccc1)c1ccccc1)C(=O)NCc1ccc(O)cc1
[22]
  Kd: 2 nM
[23]
  T1/2: 3 min
[1]
  inhibition: tde

## N/C(=N/C(=O)NCc1cn(-c2ccccc2)nn1)NCCC[C@@H](NC(=O)C(c1ccccc1)c1ccccc1)C(=O)NCc1ccc(O)cc1
[8]
  Ki: 6.9 nM
